Activity calls are given as the source filed them. No cut-off for these calls is given here.
Tests used:
[1] = Inhibition of Trichomonas vaginalis G3 AE1 expressed in Pichia pastoris after 20 mins
Outline: (§1)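 Recombinant AE zymogens expressed in Pichia pastoris; SmAE and TvAE1 autoactivated in 0.5 M sodium acetate, 4 mM DTT, pH 4.5, 37 °C, 3 h to overnight; IrAE used without activation. Buffer 0.1 M citrate phosphate, 4 mM DTT, pH 6.8 (SmAE, TvAE1) or pH 5.5 (IrAE). Inhibitor 2.0–0.0002 µM final, 20 min preincubation at room temperature; 10 µM final Cbz-Ala-Ala-Asn-AMC, 20 min; IC50 from RFU/min vs concentration.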

[2] = Inhibition of Ixodes ricinus AE expressed in Pichia pastoris after 20 mins; outline: as §1
[3] = Inhibition of Schistosoma mansoni AE expressed in Pichia pastoris after 20 mins; outline: as §1
[4] = target: T1, Caspase-3 (Homo sapiens) (UniProt P42574); experiment: Inhibition of caspase 3 assessed as ratio of pseudo-first-order inhibition rate constant to inhibitor concentration
T1 sequence (whole entry): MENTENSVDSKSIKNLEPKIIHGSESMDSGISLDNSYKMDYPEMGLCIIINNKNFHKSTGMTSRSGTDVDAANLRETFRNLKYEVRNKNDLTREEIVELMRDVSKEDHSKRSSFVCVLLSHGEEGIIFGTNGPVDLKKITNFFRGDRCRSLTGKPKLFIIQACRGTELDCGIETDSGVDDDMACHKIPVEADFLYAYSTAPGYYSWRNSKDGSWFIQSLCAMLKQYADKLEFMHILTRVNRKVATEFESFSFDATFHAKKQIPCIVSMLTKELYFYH
Outline: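 Caspase-3 (1 nM final) preactivated 10 min at 37 °C in 40 mM Pipes, 200 mM NaCl, 0.2% CHAPS, 20% sucrose mixed 1:1 with 20 mM DTT, pH 7.2; enzyme added to inhibitor plus Ac-Asp-Glu-Val-Asp-AMC; progress curves 20 min at 37 °C (ex 360, em 465 nm); duplicates; rates corrected for substrate (KM 9.7 µM).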

[5] = target: Caspase-8 (Homo sapiens) (UniProt Q14790); experiment: Inhibition of caspase 8 assessed as ratio of pseudo-first-order inhibition rate constant to inhibitor concentration
Outline: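 Caspase-8 at 50 nM final, assayed in the same Pipes/NaCl/CHAPS/sucrose/DTT buffer, pH 7.2, 37 °C with Ac-Asp-Glu-Val-Asp-AMC by the progress curve method; inhibitor stocks 5 × 10^-3 to 2.42 × 10^-6 M in DMSO; rates corrected for substrate using KM 6.79 µM.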

[6] = target: T2, Papain (Carica papaya) (UniProt P00784); experiment: Inhibition of papain assessed as ratio of pseudo-first-order inhibition rate constant to inhibitor concentration
T2 sequence (whole entry): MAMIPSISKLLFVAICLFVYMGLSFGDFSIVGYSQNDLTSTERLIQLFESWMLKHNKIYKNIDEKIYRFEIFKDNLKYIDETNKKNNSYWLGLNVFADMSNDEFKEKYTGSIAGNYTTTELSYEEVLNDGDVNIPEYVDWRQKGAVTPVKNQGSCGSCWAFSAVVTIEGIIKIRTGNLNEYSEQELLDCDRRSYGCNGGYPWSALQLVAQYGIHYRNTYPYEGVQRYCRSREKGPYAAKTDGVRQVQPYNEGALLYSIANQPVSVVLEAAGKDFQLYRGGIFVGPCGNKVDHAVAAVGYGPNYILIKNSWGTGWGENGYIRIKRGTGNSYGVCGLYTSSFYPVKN
Outline: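 Papain, about 0.29 mg/mL, incubated with inhibitor in 50 mM Hepes, 2.5 mM DTT, 2.5 mM EDTA, pH 7.5; aliquots taken over time into 53.7 µM Cbz-Phe-Arg-pNA; p-nitroanilide release read at 405 nm at room temperature; pseudo-first-order inactivation kinetics.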

[7] = target: Cathepsin B (Homo sapiens) (UniProt P07858); experiment: Inhibition of cathepsin B assessed as ratio of pseudo-first-order inhibition rate constant to inhibitor concentration
[8] = target: Lys-gingipain HG66 (Porphyromonas gingivalis) (UniProt P72197); experiment: Inhibition of Porphyromonas gingivalis gingipain K assessed as ratio of pseudo-first-order inhibition rate constant to inhibitor concentration
Outline: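 Gingipain K diluted to 4.61 nM in 0.2 M Tris-HCl, 0.1 M NaCl, 5 mM CaCl2, 2 mM DTT, pH 8.0 and incubated with inhibitor (DMSO) at room temperature; aliquots taken at intervals into buffer with Suc-Ala-Phe-Lys-AMC; fluorescence at 465 nm; pseudo-first-order kinetics.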

[9] = target: T3, Clostripain (Clostridium histolyticum) (UniProt P09870); experiment: Inhibition of sClostridium histolyticum clostripain assessed as ratio of pseudo-first-order inhibition rate constant to inhibitor concentration; settings: Hathewaya histolytica
T3 sequence (whole entry): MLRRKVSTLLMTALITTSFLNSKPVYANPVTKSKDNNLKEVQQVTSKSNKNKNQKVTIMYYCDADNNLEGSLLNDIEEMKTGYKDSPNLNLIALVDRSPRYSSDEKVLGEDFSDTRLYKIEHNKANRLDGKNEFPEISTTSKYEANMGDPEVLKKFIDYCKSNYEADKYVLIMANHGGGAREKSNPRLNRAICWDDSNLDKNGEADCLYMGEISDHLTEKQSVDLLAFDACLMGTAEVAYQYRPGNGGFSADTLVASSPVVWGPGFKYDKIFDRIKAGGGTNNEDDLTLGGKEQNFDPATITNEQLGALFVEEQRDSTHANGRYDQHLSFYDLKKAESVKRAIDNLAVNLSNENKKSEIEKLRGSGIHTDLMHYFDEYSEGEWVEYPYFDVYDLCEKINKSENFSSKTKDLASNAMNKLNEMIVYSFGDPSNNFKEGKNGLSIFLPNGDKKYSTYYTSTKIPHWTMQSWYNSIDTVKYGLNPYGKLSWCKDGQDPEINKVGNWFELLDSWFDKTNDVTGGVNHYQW
Outline: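 Clostripain activated in 8 mM DTT, then incubated with inhibitor (DMSO) in 20 mM Tris-HCl, 10 mM CaCl2, 0.005% Brij 35, 2 mM DTT, pH 7.6; aliquots taken at intervals into buffer with Cbz-Phe-Arg-AMC; fluorescence at 465 nm; pseudo-first-order kinetics.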

[10] = Stability assessed as half life in citrate phosphate buffer at pH 6.8 in presence of dithiothreitol; format: physicochemical; settings: citrate phosphate buffer with dithiothreitol

SMILES | IC50 [1] [nM] | IC50 [2] [nM] | IC50 [3] [nM] | Activity [4] | Activity [5] | Activity [6] | Ratio [7] [M⁻¹ s⁻¹] | Ratio [8] [M⁻¹ s⁻¹] | Activity [9] | half-life [10] [min] | Ratio [6] [M⁻¹ s⁻¹] | Activity [7]
CCOC(=O)/C=C/C(=O)N(CC(N)=O)NC(=O)[C@H](C)NC(=O)[C@H](C)NC(=O)OCc1ccccc1 | 4.5 | 4.5 | 31 | inactive | inactive | inactive | < 1 | 6 | inactive | 3.7 | – | –
C[C@H](NC(=O)OCc1ccccc1)C(=O)N[C@@H](C)C(=O)NN(CC(N)=O)C(=O)/C=C/C(=O)N(Cc1ccccc1)Cc1ccccc1 | 10 | 450 | 45 | inactive | inactive | – | – | 2 | inactive | 17 | 1 | inactive
C[C@H](NC(=O)OCc1ccccc1)C(=O)N[C@@H](C)C(=O)NN(CC(N)=O)C(=O)/C=C/C(=O)N(C)Cc1ccccc1 | 0.55 | < 1 | – | inactive | inactive | inactive | – | 1 | inactive | 20 | – | inactive
C[C@H](NC(=O)OCc1ccccc1)C(=O)N[C@@H](C)C(=O)NN(CC(N)=O)C(=O)/C=C/C(=O)N(C)Cc1cccc2ccccc12 | < 1 | 5.5 | 35 | inactive | inactive | inactive | – | 6 | inactive | – | – | inactive
